From article PMC4415852 (Cancer cell, 2015)

Tests used:
Metabolic stability = assay type: in vitro ADME; conditions: in words
[1] = tested on: MLL leukemia patient samples; assay: Methylcellulose colony forming assay, MLL leukemia primary patient samples; assay type: cell-based, human; conditions: at submicromolar or low micromolar concentrations, 14 days
Method in brief: (§1)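 Primary cells (peripheral blood mononuclear, thawed) were pre-cultured 24 hr in RPMI-1640 with 10% FBS, 1% penicillin/streptomycin, 10 ng/mL human IL-3 and 10 ng/mL IL-6 plus SCF. They were then plated in duplicate at 7.5–15 × 10^4 cells in cytokine-supplemented methylcellulose containing test compound or DMSO. Incubation was 14 days at 37 °C, 5% CO2, followed by iodonitrotetrazolium chloride staining. Colony counts were normalized to DMSO; mean ± SD, n = 2.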

MLL-AF9 leukemia = assay: Bone marrow transplantation model of murine MLL-AF9 leukemia; assay type: in vivo; conditions: for increase of median survival: MI-463 50 mg/kg, MI-503 80 mg/kg, twice daily oral gavage, 10 days
[2] = tested on: human leukemia cell lines without MLL translocations; assay: MTT assay, human leukemia cell lines without MLL translocations; assay type: cell-based; conditions: in words
Method in brief: (§2)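 Cells were plated with test compound or 0.25% DMSO and kept at 37 °C for 7 days. At day 4 the media was changed, viable cell numbers were reset to the starting density and compound was re-added. Read-out was MTT with absorbance at 570 nm, from titration curves. Mean ± SD, n = 4. Non-MLL lines were HL-60, NB4 and Jurkat; murine bone marrow cells were Hoxa9/Meis1-transformed.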

[3] = tested on: BMCs transformed with the Hoxa9/Meis1 oncogenes (HM-2); assay: MTT cell viability assay, Hoxa9/Meis1 transformed BMCs; assay type: cell-based, murine; conditions: HM-2 BMCs, 7 days
Method in brief: as §2

[4] = Tolerability in normal C57BL/6 mice; assay type: in vivo; conditions: 10 days, twice daily oral gavage
Method in brief: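 Normal C57BL/6 mice received test compound or vehicle by oral gavage twice daily for 10 days, the same regimen as the leukemia survival studies. Body weight, organ weight and tissue damage were assessed afterwards.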

[5] = tested on: control AML patient samples; assay type: cell-based, human; conditions: except at the highest concentration (6 μM) in the AML-9571 sample
Method in brief: as §1

[6] = tested on: MV4;11 human MLL leukemia cells; conditions: for inhibition of tumor growth: once daily i.p., MI-503 60 mg/kg, MI-463 35 mg/kg, in words
[7] = Pharmacokinetic studies in mice; assay type: in vivo; conditions: single intravenous or oral dose
[8] = tested on: MLL leukemia patient samples; assay: Cell viability assay in primary MLL leukemia patient samples; assay type: cell-based, human; conditions: 7 days of treatment, in words
Method in brief: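 Primary AML cells (mononuclear cells from peripheral blood, isolated by density gradient and red cell lysis, frozen in 10% DMSO) were exposed to test compound or 0.25% DMSO vehicle for 7 days. Stains were anti-human CD45, CD34 and CD38, then Annexin V and 7-AAD, with ≥2 × 10^5 events per sample by flow cytometry. Annexin V/7-AAD double negative cells counted as viable, shown as % of DMSO. Blasts were hCD45+. Mean ± SD, n = 2.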

[9] = tested on: MV4;11 human leukemia cells expressing MLL-AF4; assay: Long term viability study in MV4; assay type: cell-based; conditions: MV4;11, at day 10, first treatment phase
Method in brief: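 Cycle of 10 days exposure to test compound at several concentrations, 10 days wash-out without compound, then 10 further days of re-treatment. Viable cell numbers were normalized to the DMSO control. Values are means of duplicates ± SD. The day-10 read-out is taken from the first exposure phase.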

[10] = target: T1, menin-MLL-AF9 interaction (Homo sapiens, UniProt O00255); assay: Co-immunoprecipitation in HEK293 cells transfected with MLL-AF9; assay type: cell-based; conditions: at sub-micromolar concentrations
T1 sequence (O00255 1-610): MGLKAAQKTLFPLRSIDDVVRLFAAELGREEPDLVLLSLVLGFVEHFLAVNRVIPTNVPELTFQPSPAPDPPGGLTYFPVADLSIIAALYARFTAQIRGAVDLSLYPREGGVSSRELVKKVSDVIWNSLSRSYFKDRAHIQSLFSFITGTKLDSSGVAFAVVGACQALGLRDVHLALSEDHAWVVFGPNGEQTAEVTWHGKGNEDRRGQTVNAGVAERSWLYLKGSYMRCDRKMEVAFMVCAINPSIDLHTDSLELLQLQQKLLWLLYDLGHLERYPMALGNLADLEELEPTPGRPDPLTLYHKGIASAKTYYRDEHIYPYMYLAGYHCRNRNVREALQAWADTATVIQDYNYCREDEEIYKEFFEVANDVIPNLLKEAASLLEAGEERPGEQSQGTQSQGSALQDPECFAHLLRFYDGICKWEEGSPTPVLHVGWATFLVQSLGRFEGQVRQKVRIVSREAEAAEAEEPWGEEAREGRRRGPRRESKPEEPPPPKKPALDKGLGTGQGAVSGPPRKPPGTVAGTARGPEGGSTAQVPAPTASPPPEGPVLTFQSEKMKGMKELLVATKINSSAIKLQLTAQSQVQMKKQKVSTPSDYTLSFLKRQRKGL

[11] = tested on: murine bone marrow cells (BMC) transformed with the MLL-AF9 oncogene; assay: MTT cell viability assay, MLL-AF9 transformed BMCs; assay type: cell-based; conditions: read-out: half-maximal growth inhibitory concentration (GI50); after 7 days of treatment
Method in brief: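 Leukemia cells were plated and exposed to a test compound titration or 0.25% DMSO at 37 °C for 7 days. On day 4, media was changed, viable cell numbers were reset to the starting density and compound was re-supplied. Viability was read by MTT absorbance at 570 nm from titration curves. n = 4, mean ± SD.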

menin = target: T2, menin (Homo sapiens, UniProt O00255); assay: Isothermal Titration Calorimetry, binding to menin; conditions: in words
T2 sequence (O00255 1-610): T1 sequence (O00255 1-610)

metabolic stability (Metabolic stability)	Compound	reduction in colony number [1]	increase of median survival (MLL-AF9 leukemia)	body weight loss / tolerability (MLL-AF9 leukemia; MLL-AF9 leukemia mice, 10 days of treatment, twice daily p.o.)	growth suppressive activity [2]	effect on cell growth inhibition [3]	body weight, organ weight, tissue damage [4]	effect on colony formation [5]	inhibition of tumor growth [6]	oral bioavailability [7]	effect on cell growth and blast population [8]	GI50 [9]	inhibition of the menin-MLL-AF9 interaction [10]	GI50 [11]	reduction in MV4;11 tumor volume ([6]; 60 mg/kg once daily i.p.)	binding affinity to menin (menin)
very poor	CC1(C)CN=C(N2CCN(c3ncnc4sc(CC(F)(F)F)cc34)CC2)S1 [MI-2-2]															
	Cc1c(CN2CCC(Nc3ncnc4sc(CC(F)(F)F)cc34)CC2)ccc2[nH]c(C#N)cc12 [MI-463]	over 50%	~ 70%	no significant body weight loss	only a minimal effect	no effect	no decrease in body weight, organ weight or tissue damage	little effect	strong inhibition	~ 45%	marked decrease					
	Cc1c(CN2CCC(Nc3ncnc4sc(CC(F)(F)F)cc34)CC2)ccc2c1cc(C#N)n2Cc1cn[nH]c1 [MI-503]	over 50%	~ 45%		only a minimal effect	no effect	no decrease in body weight, organ weight or tissue damage	little effect	strong inhibition	75%		200 nM	effectively inhibit	220 nM	over 80%	low nanomolar
